# Measurements: paper PMC8089085 (Drug Design, Development and Therapy, 2021)
# Read-outs that look alike come from different tables or passages of the source.
# Key:
# [1] = assay type: in vivo, human
# How it was run: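 Randomized open-label three-way crossover in healthy subjects: six sequences, five per sequence, ≥7 days washout. SGLT2 inhibitor 25 mg, PPAR-γ agonist 0.5 mg or both given orally once daily for 5 days, fasting ≥8 h. EDTA plasma sampled predose and 0.33–24 h after fifth dose; UPLC-MS/MS, calibration 5.00–1000 ng/mL. Noncompartmental analysis; mixed-effect model giving geometric mean ratios with 90% CI.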
# [2] = tested on: healthy subjects; experiment: Tolerability assessment; assay type: in vivo, human; settings: after multiple administrations in healthy subjects
# How it was run: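 Healthy subjects given at least one dose were followed from first administration to study end. Monitoring covered vital signs (systolic and diastolic pressure, pulse rate), physical examinations and adverse events. Events were elicited by nonleading open questioning and individual interviews, and each was judged for relation to the investigational drug.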
# [3] = lobeglitazone, with vs without empagliflozin
# [4] = empagliflozin, with vs without lobeglitazone
SMILES,"90% CI of AUCtau combination therapy-to-monotherapy ratio [1, 3]","90% CI of Cmax,ss combination therapy-to-monotherapy ratio [1, 3]","other tolerability parameters (laboratory test results, vital signs, physical examination) [2]","90% CI of AUCtau combination therapy-to-monotherapy ratio [1, 4]","90% CI of Cmax,ss combination therapy-to-monotherapy ratio [1, 4]"
COc1ccc(Oc2cc(N(C)CCOc3ccc(CC4SC(=O)NC4=O)cc3)ncn2)cc1 (stereo not drawn) [Lobeglitazone],0.851–1.018,0.869–0.995,no clinically significant findings,,
OC[C@H]1O[C@@H](c2ccc(Cl)c(Cc3ccc(O[C@H]4CCOC4)cc3)c2)[C@H](O)[C@@H](O)[C@@H]1O [Empagliflozin],,,no clinically significant findings,0.945–1.133,0.956–1.150
